Results from different studies.
Protocols differ between the studies behind these lines.
LATS2: Serine/threonine-protein kinase LATS2 (LATS2, Homo sapiens, UniProt Q9NRM7)
RET: Proto-oncogene tyrosine-protein kinase receptor Ret (RET, Homo sapiens, UniProt P07949)
Nos2: Nitric oxide synthase, inducible (Nos2, Mus musculus, UniProt P29477)
ASH1L: Histone-lysine N-methyltransferase ASH1L (ASH1L, Homo sapiens, UniProt Q9NR48)
CIT: Citron Rho-interacting kinase (CIT, Homo sapiens, UniProt O14578)

| Structure (SMILES) | target | read-out | mode | technique | concentration | endpoint | value |
| --- | --- | --- | --- | --- | --- | --- | --- |
| CC(C)[C@@H]1NC(=O)[C@@H]2CCCN2C(=O)[C@H](Cc2ccccc2)NC(=O)CSC[C@@H](C(=O)N[C@@H](Cc2ccc(O)cc2)C(N)=O)NC(=O)[C@H](Cc2c[nH]c3ccccc23)NC(=O)[C@H](CCCCN)NC(=O)[C@H](Cc2ccccc2)N(C)C(=O)[C@H](Cc2ccccc2)NC1=O | Stimulator of interferon genes protein (STING1, Homo sapiens, UniProt Q86WV6, H232R) | binding | – | SPR | – | kon | 71000 M⁻¹ s⁻¹ |
| Cn1cnc(Br)c1C1=CN(c2ncnc3[nH]cnc23)CCS1 | LATS2 | enzyme activity | inhibitor | radiometric | 2 µM | inhibition | 83.8% |
| O=C(Nc1ccc(NC(=O)c2ccco2)cc1C(F)(F)F)Nc1ccc(NC(=O)c2ccco2)cc1C(F)(F)F | RET | enzyme activity | inhibitor | radiometric | 0.1 µM | remaining activity | 123% |
| Cc1nn(C)c2ncc(C(=O)NC(=O)Nc3ccc(F)c(C(F)(F)F)c3)cc12 | C-C chemokine receptor type 4 (CCR4, Homo sapiens, UniProt P51679) | ligand displacement | – | radioligand | 10 µM | inhibition | < 10% |
| CC(=O)C(Cl)C(C)=O | Nos2 | enzyme activity | inhibitor | – | 1 mM | inhibition | > 40% |
| N#Cc1ccc(/C=C/CN(CC[C@H](N)C(=O)O)C[C@H]2O[C@@H](n3cnc4c(N)ncnc43)[C@H](O)[C@@H]2O)cc1 | Phenylethanolamine N-methyltransferase (PNMT, Homo sapiens, UniProt P11086) | enzyme activity | inhibitor | – | 1 µM | activity vs control | 96% |
| COc1cc2ncnc(Nc3ccc(Oc4ccccc4)c(C)c3C)c2cc1OC | Tyrosine-protein kinase JAK2 (JAK2, Homo sapiens, UniProt O60674) | enzyme activity | inhibitor | – | 1 µM | inhibition | 3% |
| Cc1nc(O)nc(O)c1C | Nos2 | enzyme activity | inhibitor | – | 1 mM | inhibition | > 40% |
| CN1CCc2cc(Nc3ncc(C4CC4)c(NCCCNC(=O)C4CCC4)n3)ccc2C1 | MAP/microtubule affinity-regulating kinase 4 (MARK4, Homo sapiens, UniProt Q96L34) | enzyme activity | inhibitor | radiometric | 1 µM | remaining activity | 3% |
| O=C(NCc1cccnc1-n1cnc2ccccc21)c1ccc2[nH]c(=O)[nH]c2c1 | RET | enzyme activity | inhibitor | radiometric | 10 µM | remaining activity | 90.8% |
| C[S+]([O-])c1ccc(-c2nc(-c3ccncc3)c(-c3ccc(F)cc3)[nH]2)cc1 (stereo not shown) | ASH1L | thermal stability | – | DSF | 10 µM | ΔTm | 0.31 °C |
| Cc1cc2c(cc1N1C(=O)c3cccc4c(Cl)ccc(c34)C1=O)n(C)c(=O)n2C | ASH1L | thermal stability | – | DSF | 10 µM | ΔTm | 1.2 °C |
| COc1ccc(NC(=O)Nc2cc(C)c3nc(NC(=O)c4ccccc4)sc3c2)c(OC)c1 | RET | enzyme activity | inhibitor | radiometric | 10 µM | remaining activity | 98.8% |
| Cc1cnc(Nc2ccc(OCCN3CCCC3)cc2)nc1Nc1cccc(S(=O)(=O)NC(C)(C)C)c1 | Bromodomain adjacent to zinc finger domain protein 2A, bromodomain (BAZ2A, Homo sapiens, UniProt Q9UIF9) | thermal stability | – | DSF | 10 µM | ΔTm | -0.11 °C |
| C=C(F)[C@@](N)(CCCCN)C(=O)O | Lysine decarboxylase (Hafnia alvei, UniProt P05033) | enzyme activity | inhibitor | absorbance | – | KI (inactivation) | 470 µM |
| Cc1cccc(-n2ncc3c(O)c(C(=O)Nc4ccc(C)cc4F)c(=O)[nH]c32)c1 | RET | enzyme activity | inhibitor | radiometric | 10 µM | remaining activity | 79% |
| O=C(CCCCCCCCc1ccc(O)cc1)c1c(O)cccc1O | Bifunctional epoxide hydrolase 2 (EPHX2, Homo sapiens, UniProt P34913) | enzyme activity | inhibitor | fluorescence | 100 µM | inhibition | 93.5% |
| CC/C(=N\NC(=O)NCc1cccc(O)c1)c1ccc(O)c(C)c1O | CIT | enzyme activity | inhibitor | – | 0.1 µM | inhibition | -4.1% |
| Oc1ccc(-c2nc(-c3ccncc3)c(-c3ccc(F)cc3)[nH]2)cc1 | ASH1L | thermal stability | – | DSF | 10 µM | ΔTm | 0.27 °C |
| Cc1ccc(C(=O)Nc2ccc(CN3CCN(C)CC3)c(C(F)(F)F)c2)cc1C#Cc1cnc2cccnn12 | CIT | enzyme activity | inhibitor | – | 23.5 nM | remaining activity | 64% |
| CC(=O)c1cccc(NC(=O)Nc2cc3c(cc2Oc2ccccc2)n(C)c(=O)n3C)c1 | RET | enzyme activity | inhibitor | radiometric | 0.1 µM | remaining activity | 104% |
| O=c1cc(CCl)occ1O | Nos2 | enzyme activity | inhibitor | – | 1 mM | inhibition | > 40% |
| COCC(=O)Nc1cc(C(=O)N(C)CCc2c(C)n[nH]c2C)c2c(c1)ncn2Cc1ccc(F)cc1 | RET | enzyme activity | inhibitor | radiometric | 0.1 µM | remaining activity | 118% |
| Nc1ncnc2occ(-c3ccc(NC(=O)Nc4cc(C(F)(F)F)ccc4F)cc3)c12 | CIT | cell-free assay | inhibitor | – | 20 µM | remaining signal | 1.3% |
| COc1ccccc1NC(=O)Nc1ccc2nc(NC(=O)c3ccccc3)sc2c1 | RET | enzyme activity | inhibitor | radiometric | 0.1 µM | remaining activity | 113% |
| CO[C@]1(C(=O)N[C@@H](C)c2ccc(-n3cc(F)cn3)nc2)CC[C@H](c2nc(C)cc(Nc3cc(C)[nH]n3)n2)CC1 | RET | thermal stability | – | DSF | 10 µM | ΔTm | 11.6 °C |
| COCC(=O)Nc1cc(C(=O)NCCc2cnn(C)c2)cc2ncn(CCc3ccccc3)c12 | RET | enzyme activity | inhibitor | radiometric | 10 µM | remaining activity | 109% |
| COc1cc(-c2cc(-c3ccc(N4CCNCC4)cc3)cnc2C)cc(OC)c1OC | LATS2 | enzyme activity | inhibitor | – | 0.1 µM | inhibition | 1% |
